ChEMBL document CHEMBL2040734, “Benzothiazoles: search for anticancer agents” (2012)

What was measured:
Type in all cases: functional
DU-145 = test: Cytotoxicity against human DU145 cells assessed as cell growth at 10 '-5 M after 48 hrs by sulforhodamine B assay; conditions: DU-145, 48 h, read-out: Activity
In short: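 Primary one-dose screen across the NCI 60-line panel at 10 µM. Cells were grown in RPMI 1640 with 5% FBS and 2 mM L-glutamine and held 24 h before drug. Drug was diluted from a DMSO concentrate. Exposure was 48 h at 37 °C, 5% CO2. Cells were fixed with TCA and stained with SRB, with absorbance read at 515 nm. Percent growth was calculated against time-zero and untreated control.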

MDA-MB-435 = test: Cytotoxicity against human MDA-MB-435 cells assessed as cell growth at 1 uM after 48 hrs by sulforhodamine B assay; conditions: MDA-MB-435, 48 h, read-out: Activity
RXF 393 = test: Cytotoxicity against human RXF393 cells assessed as cell growth at 1 uM after 48 hrs by sulforhodamine B assay; conditions: RXF 393, 48 h, read-out: Activity
NCI-H226 = test: Cytotoxicity against human NCI-H226 cells assessed as cell growth at 10 '-5 M after 48 hrs by sulforhodamine B assay; conditions: NCI-H226, 48 h, read-out: Activity
Malme-3M = test: Growth inhibition of human MALME-3M cells after 48 hrs by sulforhodamine B assay; conditions: for CC50: read-out: LC50 (the source's name)
In short: (§1)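 Adherent NCI-60 lines were grown in RPMI 1640 with 5% FBS and 2 mM L-glutamine, plated at 5000–40,000 cells/well and preincubated 24 h. They were then exposed to five concentrations (0.01–100 µM, from a DMSO stock) for 48 h at 37 °C, 5% CO2. Cells were fixed with cold TCA (10% final, 60 min, 4 °C) and stained with 0.4% SRB. Dye was solubilized in 10 mM Tris base and A515 read. GI50 was derived from time-zero, control and treated absorbances.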

RPMI-8226 [1] = test: Cytotoxicity against human RPMI8226 cells assessed as cell growth at 100 uM after 48 hrs by sulforhodamine B assay; conditions: RPMI-8226, 48 h, read-out: Activity
HCT-116 = test: Cytotoxicity against human HCT116 cells assessed as cell growth at 10 uM after 48 hrs by sulforhodamine B assay; conditions: HCT-116, 48 h, read-out: Activity
In short: (§2)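 Five-dose NCI panel run at 0.01, 0.1, 1, 10 and 100 µM. Cells were in RPMI 1640 with 5% FBS and 2 mM L-glutamine, seeded at 5000–40,000 cells/well and pre-incubated 24 h. Drug was diluted from a DMSO stock into medium with 50 µg/ml gentamicin. Exposure was 48 h at 37 °C, 5% CO2. Cells were fixed with cold TCA and stained with 0.4% SRB, read at 515 nm. Percent growth came from time-zero, control and test absorbances.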

PC-3 [2] = test: Cytotoxicity against human PC3 cells assessed as cell growth at 100 uM after 48 hrs by sulforhodamine B assay; conditions: PC-3, 48 h, read-out: Activity
NCI-H522 = test: Cytotoxicity against human NCI-H522 cells assessed as cell growth at 1 uM after 48 hrs by sulforhodamine B assay; conditions: NCI-H522, 48 h, read-out: Activity
ACHN = test: Cytotoxicity against human ACHN cells assessed as cell growth at 0.1 uM after 48 hrs by sulforhodamine B assay; conditions: read-out: Activity
In short: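 NCI-60 five-dose screen. Cells were grown in RPMI 1640 with 5% FBS and 2 mM L-glutamine and preincubated 24 h. Compound (DMSO stock) was tested at 0.01, 0.1, 1, 10 and 100 µM for 48 h at 37 °C. Cells were fixed in situ with cold TCA (final 10%) and stained with 0.4% SRB. A515 was read, and percent growth was calculated against time-zero and control plates.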

KM12 = test: Cytotoxicity against human KM12 cells assessed as cell growth at 10 '-5 M after 48 hrs by sulforhodamine B assay; conditions: KM12, 48 h, read-out: Activity
LOX IMVI = test: Growth inhibition of human LOXIMVI cells after 48 hrs by sulforhodamine B assay; in short: as §1
PC-3 [3] = test: Cytotoxicity against human PC3 cells assessed as cell growth at 10 '-5 M after 48 hrs by sulforhodamine B assay; conditions: PC-3, 48 h, read-out: Activity
SK-MEL-2 = test: Cytotoxicity against human SK-MEL-2 cells assessed as cell growth at 0.01 uM after 48 hrs by sulforhodamine B assay; conditions: SK-MEL-2, 48 h, read-out: Activity
HCC 2998 [4] = test: Cytotoxicity against human HCC2998 cells assessed as cell growth at 0.1 uM after 48 hrs by sulforhodamine B assay; conditions: HCC 2998, 48 h, read-out: Activity; in short: as §2
CCRF-CEM = test: Growth inhibition of human CCRF-CEM cells after 48 hrs by sulforhodamine B assay
In short: (§3)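 Cells were in RPMI 1640 with 5% FBS and pre-incubated 24 h. Read-out was TCA fixation, SRB staining and absorbance at 515 nm. GI50 was the concentration where [(Ti−Tz)/(C−Tz)]×100 = 50, taken from log concentration vs % growth curves. It is given as ">" the top concentration when not reached.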

T47D = test: Cytotoxicity against human T47D cells assessed as cell growth at 1 uM after 48 hrs by sulforhodamine B assay; conditions: read-out: Activity
SW-620 = test: Cytotoxicity against human SW620 cells assessed as cell growth at 0.01 uM after 48 hrs by sulforhodamine B assay; conditions: SW-620, 48 h, read-out: Activity
M14 [5] = test: Cytotoxicity against human M14 cells assessed as cell growth at 0.01 uM after 48 hrs by sulforhodamine B assay; conditions: M14, 48 h, read-out: Activity
A549 = test: Growth inhibition of human A549 cells after 48 hrs by sulforhodamine B assay; conditions: A549, 48 h; in short: as §3
M14 [6] = test: Cytotoxicity against human M14 cells assessed as cell growth at 0.1 uM after 48 hrs by sulforhodamine B assay; conditions: M14, 48 h, read-out: Activity
RPMI-8226 [7] = test: Growth inhibition of human RPMI8226 cells after 48 hrs by sulforhodamine B assay; conditions: RPMI-8226, 48 h; for CC50: read-out: LC50 (the source's name)
In short: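 Leukemia suspension lines were grown in RPMI 1640 with 5% FBS and 2 mM L-glutamine and plated at 5000–40,000 cells/well with 24 h preincubation. They were treated at 0.01, 0.1, 1, 10 and 100 µM (DMSO stock) for 48 h at 37 °C. Settled cells were fixed with 80% TCA (16% final) and stained with 0.4% SRB in 1% acetic acid, then read at 515 nm. GI50 was calculated against time-zero and control wells.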

HCC 2998 [8] = test: Growth inhibition of human HCC2998 cells after 48 hrs by sulforhodamine B assay; conditions: HCC 2998, 48 h; for CC50: read-out: LC50 (the source's name); in short: as §1
[9] = Cytotoxicity against human Hs 578T cells assessed as cell growth at 0.1 uM after 48 hrs by sulforhodamine B assay; conditions: read-out: Activity; in short: as §2

Structure (SMILES) | growth at 10 µM (DU-145) | growth at 1 µM (MDA-MB-435) | growth at 1 µM (RXF 393) | growth at 10 µM (NCI-H226) | TGI (Malme-3M) | CC50 (Malme-3M) | growth at 100 µM (RPMI-8226 [1]) | growth at 10 µM (HCT-116) | growth at 100 µM (PC-3 [2]) | growth at 1 µM (NCI-H522) | growth at 0.1 µM (ACHN) | growth at 10 µM (KM12) | TGI (LOX IMVI) | growth at 10 µM (PC-3 [3]) | growth at 0.01 µM (SK-MEL-2) | growth at 0.1 µM (HCC 2998 [4]) | GI50 (CCRF-CEM) | LC50 (CCRF-CEM) | TGI (CCRF-CEM) | growth at 1 µM (T47D) | other results
Cc1ccc2nc(Nc3c(C)cccc3C)sc2c1 | 62.1% | -8% | 52% | 69.7% | > 100 µM | > 100 µM | 73% | 21% | 56% | 38% | 105% | 11.1% | > 100 µM | 40.4% | 94% | 90% | > 100 µM | > 100 µM | > 100 µM | 75% | LC50 (LOX IMVI): > 100 µM; growth at 0.01 µM (SW-620): 97%; growth at 0.01 µM (M14 [5]): 106%; LC50 (concentration killing 50% of cells) (A549): > 100 µM; TGI (A549): > 100 µM; growth at 0.1 µM (M14 [6]): 104%; GI50 (RPMI-8226 [7]): > 100 µM; TGI (RPMI-8226 [7]): > 100 µM; CC50 (RPMI-8226 [7]): > 100 µM; GI50 (HCC 2998 [8]): > 100 µM; TGI (HCC 2998 [8]): > 100 µM; CC50 (HCC 2998 [8]): > 100 µM; growth at 0.1 µM [9]: 97%
Clc1cccc(Cl)c1Nc1nc2cccc(Cl)c2s1 | -7.04% | 46% | 45% | -40.8% | 2.4 µM | 5.6 µM | -13% | -98% | -74% | 51% | 98% | -68.5% | 2.51 µM | 4.1% | 98% | 87% | 1.32 µM | > 100 µM | 4.43 µM | 46% | GI50 (Malme-3M): 1.03 µM; GI50 (LOX IMVI): 1.09 µM; growth at 0.01 µM (SW-620): 97%; growth at 0.01 µM (M14 [5]): 103%; GI50 (A549): 1.11 µM; LC50 (concentration killing 50% of cells) (A549): 7.47 µM; TGI (A549): 2.87 µM; growth at 0.1 µM (M14 [6]): 101%; GI50 (RPMI-8226 [7]): 0.829 µM; TGI (RPMI-8226 [7]): 5.05 µM; CC50 (RPMI-8226 [7]): > 100 µM; GI50 (HCC 2998 [8]): 1.34 µM; TGI (HCC 2998 [8]): 2.78 µM; CC50 (HCC 2998 [8]): 5.74 µM; growth at 0.1 µM [9]: 81%
